Compounds with a hit are over-represented: about 2.9% of the library has one in this group of screens.
SENP8 block-1: SENP8 protease inhibitors, primary screen, biochemical, luminescence. Sentrin-specific protease 8 (Homo sapiens), Q96LD8. purified SENP8, Z-RLRGG-aminoluciferin cleavage. inhibition, % at 10 µM. 330,000 tested, 1.2% active; in the data active = inhibition above about 50%
SENP1 FRET inh: human SENP1 catalytic domain inhibitors, primary screen, biochemical, FRET, uHTS | AID 624204, 2012 | 360,000 tested, 0.21% active | recombinant SENP1 catalytic domain, CyPet-SUMO1-YPet FRET cleavage | inhibition, % at 10 µM;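 active = inhibition at least 30% at 10 µM, raw YFP signal under a set limit, fluorescence ratio 0.5 to 1.5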;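 note: 0% = enzyme with DMSO and 100% = no enzyme wells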
Target sequence (Q9P0U3 419-644 limits assumed): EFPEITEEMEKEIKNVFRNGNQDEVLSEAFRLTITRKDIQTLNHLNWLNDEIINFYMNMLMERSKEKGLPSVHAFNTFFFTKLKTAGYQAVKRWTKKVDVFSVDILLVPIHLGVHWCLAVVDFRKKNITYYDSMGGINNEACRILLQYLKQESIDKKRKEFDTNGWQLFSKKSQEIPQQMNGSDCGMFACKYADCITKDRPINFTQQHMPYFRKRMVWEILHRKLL
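Compound: 10 µM single point, 0.5% DMSO; Test system: hSENP1 catalytic domain, recombinant; Timing: 50 min reaction at room temperature; Technique: FRET, CFP and YFP emission; Control set: no-enzyme wells low, DMSO-plus-enzyme wells high control.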
SENP6 inh: SENP6 protease inhibitors, primary screen, biochemical, luminescence, uHTS | Recombinant SENP6 catalytic domain, aminoluciferin luminescence | inhibition, % at 10 µM | 330,000 tested, 1.8% active;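 active = inhibition above about 50% at the single tested dose, limit read from the data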;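 note: plate controls were DMSO wells with enzyme for no effect and DMSO wells lacking enzyme for full effect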
Target sequence (Q9GZR1 628-1112 limits assumed): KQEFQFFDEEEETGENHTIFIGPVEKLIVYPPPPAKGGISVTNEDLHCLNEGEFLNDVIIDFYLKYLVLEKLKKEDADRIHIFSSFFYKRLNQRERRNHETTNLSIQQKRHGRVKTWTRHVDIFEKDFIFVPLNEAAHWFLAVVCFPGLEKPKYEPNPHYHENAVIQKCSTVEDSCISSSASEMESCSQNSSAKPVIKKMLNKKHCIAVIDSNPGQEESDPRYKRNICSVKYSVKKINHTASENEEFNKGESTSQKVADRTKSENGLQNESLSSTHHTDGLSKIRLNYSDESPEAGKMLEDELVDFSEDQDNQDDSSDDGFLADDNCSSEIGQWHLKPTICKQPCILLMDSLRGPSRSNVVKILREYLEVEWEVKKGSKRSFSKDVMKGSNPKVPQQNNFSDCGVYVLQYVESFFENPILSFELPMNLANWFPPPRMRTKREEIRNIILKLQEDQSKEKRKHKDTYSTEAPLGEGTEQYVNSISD
HSP90 inh: HSP90 inhibitors, primary screen, cell lysate, luminescence. 290,000 tested, 0.91% active. AID 1789, 2009. Heat shock protein HSP 90 (rabbit reticulocyte lysate; luciferase refolding). Rabbit reticulocyte lysate, luciferase refolding luminescence, 3 h. inhibition, % at 5.6 µM;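 active = inhibition above the screen-wide mean plus 3 SD, computed separately per campaign, cut at about 16% in these data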;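 note: 0% = DMSO wells and 100% = 60 µM geldanamycin wells; inhibitors lower the luminescence because luciferase stays unfolded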
SENP8 block-2: human SENP8 protease inhibitors, primary screen, biochemical, fluorescence, Nedd8 protein substrate, uHTS; recombinant SENP8; inhibition, % at 20 µM; 360,000 tested, 0.64% active; AID 602440, 2012; in the data active = inhibition mostly above about 40%, no sharp cut-off; inactive = mostly below about 27%
SENP7 block: SENP7 protease inhibitors, primary screen, biochemical, luminescence, uHTS. recombinant SENP7, Z-RLRGG-aminoluciferin luminescence, 40 min. inhibition, % at 5 µM. 330,000 tested, 1.5% active;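 active = inhibition above about 50% at the single test dose, limit read from the data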;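 note: plate controls were DMSO with enzyme for no effect and no enzyme buffer wells for full effect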
SENP8 conf: SENP8 protease inhibitors, retest, confirmation, biochemical, luminescence, single concentration. shares compounds with SENP7 block. Recombinant SENP8, Z-RLRGG-aminoluciferin luminescence, 60 min. inhibition, % at 12.5 µM. 6,200 tested, 40% active. AID 488912, 2010;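 active = mean inhibition across replicates above about 50%, limit read from the data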
SENP6 confirm: SENP6 protease inhibitors, confirmation, biochemical, luminescence, single concentration; inhibition, % at 12.5 µM; 6,200 tested, 58% active; recombinant SENP6, Z-RLRGG-aminoluciferin luminescence; AID 488915, 2010; shares compounds with SENP7 block
SENP7 confirm: SENP7 protease inhibitors, retest, confirmation, biochemical, luminescence, single concentration. shares compounds with SENP7 block. recombinant SENP7, Z-RLRGG-aminoluciferin luminescence, 40 min. inhibition, % at 12.5 µM. 6,200 tested, 69% active
Casp3 select: caspase-3 protease inhibitors, confirmation, selectivity assay for SENP inhibitor project, biochemical, single concentration | shares compounds with SENP7 block | purified caspase-3, Z-DEVD-aminoluciferin luminescence, 60 min | inhibition, % at 12.5 µM | 6,200 tested, 60% active | AID 488918, 2010;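 active = mean inhibition above about 50%, limit read from the data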;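 note: plate controls were enzyme with DMSO for no effect and wells without caspase-3 for full effect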
SENP luc ctr: luminescence interference (SENP counter-screen); shares compounds with SENP7 block; Pre-incubated SENP8/Z-RLRGG-aminoluciferin, luciferase luminescence interference; inhibition, % at 12.5 µM; 6,200 tested, 39% active; AID 488919;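 active = mean inhibition above about 50% when retested at one dose, limit read from the data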;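 note: plate controls were DMSO wells with completed reaction for no effect and substrate without enzyme for full effect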
Active calls of the source: *; x = no result given.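 Rule for the calls, unless noted: active = mean inhibition above about 50% in the one-dose retest (limit read from the data); inactive = the rest.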

SMILES	SENP8 block-1	SENP1 FRET inh	SENP6 inh	HSP90 inh	SENP8 block-2	SENP7 block	SENP8 conf	SENP6 confirm	SENP7 confirm	Casp3 select	SENP luc ctr
O=C(Nc1ncc([N+](=O)[O-])s1)c1ccco1	91.5*	-39.0	91.6*	0.1	16.0	92.1*	93.1*	93.2*	101.5*	97.6*	66.1*
N/C(=N\OC(=O)/C=C/c1ccccc1)c1cccnc1	-3.1	2.6	-26.5	2.4	6.8	14.4	x	x	x	x	x
COc1ccc(F)cc1C1=CC(=O)C[C@H](c2ccc3c(c2)OCO3)C1	-10.6	2.6	-17.5	x	-9.0	-16.4	x	x	x	x	x
CC(=O)Oc1c(Br)cc(N(C(C)=O)S(=O)(=O)c2ccccc2)c2ccccc12	14.5	-1.7	6.9	2.2	19.5	8.0	x	x	x	x	x
COc1ccc(C(=O)c2c(C(F)(F)F)oc3c2C(=O)c2ccccc2C3=O)cc1	47.4	3.5	70.2*	13.2	81.4*	26.7	27.3	69.6*	15.4	71.8*	-5.6
CCC(C)Sc1ccc([C@H]2N[C@@](Cc3ccccc3)(C(=O)OC)[C@H]3C(=O)N(C)C(=O)[C@@H]23)cc1 (stereo partly drawn)	-0.7	-3.8	3.8	x	5.8	-7.1	x	x	x	x	x
COc1ccc(/C=C/C2=NN(C)C(=O)CC2)cc1	69.1*	0.1	78.4*	-3.4	-1.7	83.4*	80.9*	79.9*	93.9*	92.6*	80.1*
Cc1ccc(S(=O)(=O)N/N=C\c2cn(CC(N)=O)c3ccccc23)cc1	-0.1	1.0	-1.2	-5.1	4.8	6.3	x	x	x	x	x
COc1ccc(Nc2ccc(Nc3ccc(OC)cc3)nn2)cc1	-0.7	0.2	-9.3	3.2	15.4	11.8	x	x	x	x	x
Cc1ccc(NC(=O)CN2C(=O)N/C(=C\c3ccco3)C2=O)cc1	4.3	-4.1	1.8	x	-52.5	1.6	x	x	x	x	x
Cc1ccc(C)c(NC(=S)c2nc3ccccc3s2)c1	-17.8	2.2	-26.6	-1.8	25.8	-13.6	x	x	x	x	x
CCN(C[C@H]1N[C@@](C)(C(=O)OC)[C@H]2C(=O)N(C)C(=O)[C@@H]12)S(=O)(=O)c1ccc(F)cc1	1.1	1.0	-4.3	x	3.2	-4.2	x	x	x	x	x
Cc1occc1C(=O)Nc1ccc2c(c1)OCCO2	72.5*	-1.8	89.2*	-0.3	8.3	84.3*	11.1	77.7*	95.0*	90.3*	76.1*
O=C(Nc1cccc2nsnc12)c1ccc2c(c1)OCO2	52.1*	-61.3	68.5*	-9.3	-407.2	59.7*	30.0	65.6*	77.1*	67.1*	10.9
COc1ccc(-c2csc(NC(=O)C3CSC4(C)CCC(=O)N34)n2)c(OC)c1 (stereo not drawn)	2.1	-0.3	-12.8	x	-0.5	-1.6	x	x	x	x	x
C/C(=N\NC(=O)c1nn(C)c(C)c1Br)c1ccc(NC(=O)c2ccoc2C)cc1	-6.7	1.9	41.1	13.3	-7.5	59.6*	-1.7	2.1	-0.3	11.8	13.4
CC(=O)Nc1cc2nn(-c3ccccc3)nc2cc1Cl	29.9	-0.1	69.2*	-0.1	-478.2	76.3*	7.1	10.9	31.8	34.9	7.1
Nc1nc(-c2ccc3c(c2)CCCC3)cs1	52.9*	-2.3	78.5*	1.6	16.7	56.0*	64.9*	75.1*	91.1*	51.1*	70.5*
N/C(=N\OC(=O)c1ccccc1Cl)c1ccc(Cl)cc1	69.5*	1.9	85.2*	-2.6	19.7	83.9*	71.3*	70.1*	93.2*	62.3*	79.1*
COc1ccc(C(=O)Nc2c(-c3cccs3)c(=O)c3ccccc3n2C)cc1	0.1	-18.1	5.4	1.9	-84.3	2.5	x	x	x	x	x
O=C(Nc1ccc(S(=O)(=O)N2CCCCCC2)cc1)c1[nH]ncc1[N+](=O)[O-]	74.7*	0.9	75.3*	0.1	9.8	40.8	-7.0	71.8*	89.6*	65.1*	78.5*
CCCCSc1nnc(CSc2nc3nc(C)cc(C)n3n2)o1	-3.7	2.7	-36.6	1.6	10.3	78.2*	6.7	8.3	-6.5	-0.6	0.3
NC(=Nc1ccc(Br)cc1)c1ccccc1	-13.8	-1.1	-8.0	-1.1	6.2	3.9	x	x	x	x	x
O=C(O)c1ccc(SCc2ccccc2)nc1	55.8*	1.7	76.2*	x	9.0	-1.0	7.1	72.2*	91.7*	90.8*	79.6*
c1ccc(-c2nccc3ccccc23)cc1	-8.8	0.8	-22.7	x	7.2	-3.4	x	x	x	x	x
SMILES	SENP8 block-1	SENP1 FRET inh	SENP6 inh	HSP90 inh	SENP8 block-2	SENP7 block	SENP8 conf	SENP6 confirm	SENP7 confirm	Casp3 select	SENP luc ctr
CCS(=O)(=O)c1nc(S(=O)(=O)c2ccc(C)cc2)c(NCCCN2CCOCC2)s1	4.2	3.7	-4.4	1.5	8.9	-1.4	x	x	x	x	x
CCOc1ccc(/C=C/C(=O)CCC(=O)O)cc1	41.1	-0.3	70.0*	-6.2	6.5	62.8*	65.8*	53.4*	84.5*	-0.3	72.1*
O=C(NNC(=O)c1ccccc1O)c1ccc(Cl)cc1	-15.8	1.0	-1.1	-0.8	13.3	-11.5	x	x	x	x	x
CCS(=O)(=O)N1CCC(N2CCC(C)CC2)CC1	-0.8	3.8	41.9	0.1	14.9	4.1	x	x	x	x	x
COc1cccc(N2CCN(C(=O)C3CCN(S(=O)(=O)c4ccc5c(c4)CC(C)N5C(C)=O)CC3)CC2)c1 (stereo not drawn)	0.3	-1.1	4.9	-5.3	15.7	5.3	x	x	x	x	x
Cc1cc(/C=C2\Cc3ccccc3C2=O)c(C)n1-c1ccccc1	64.9*	-29.4	48.2	6.1	-393.2	5.3	45.8	90.9*	96.7*	68.0*	13.7
COCCNc1nc(NCc2ccc(NC(C)=O)cc2)c2sc(-c3ccccc3)cc2n1	x	-1.9	x	x	-274.2	x	x	x	x	x	x
